ChEMBL document CHEMBL3044834, “Novel protoporphyrinogen oxidase inhibitors: 3H-pyrazolo[3,4-d][1,2,3]triazin-4-one derivatives” (J Agric Food Chem, 2008)

Legend:
Type in all cases: functional
[1] = test system: Digitaria sanguinalis; assay: Herbicidal activity against Digitaria sanguinalis (hairy crabgrass) assessed as inhibition of fresh weed plant weight at 93.75 g/ha using post-emergence treatment protocol
How it was run: (§1)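 Test compounds made up as emulsions by dissolving in 100 µL N,N-dimethylformamide, then adding a little Tween 20 and water. For post-emergence, weed seedlings at one leaf and one stem were sprayed at the same rates as the pre-emergence test. Fresh weight was recorded 15 days after treatment and expressed as percent inhibition versus controls. All treatments were run in triplicate.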

[2] = test system: Digitaria sanguinalis; assay: Herbicidal activity against Digitaria sanguinalis (hairy crabgrass) assessed as inhibition of fresh weed plant weight at 750 g/ha using post-emergence treatment protocol; how it was run: as §1
[3] = test system: Digitaria sanguinalis; assay: Herbicidal activity against Digitaria sanguinalis (hairy crabgrass) assessed as inhibition of fresh weed plant weight at 1500 g/ha using pre-emergence treatment protocol
[4] = test system: Brassica rapa subsp. oleifera; assay: Herbicidal activity against Brassica rapa subsp. oleifera assessed as inhibition of fresh weed plant weight at 750 g/ha using post-emergence treatment protocol; how it was run: as §1
[5] = test system: Brassica rapa subsp. oleifera; assay: Herbicidal activity against Brassica rapa subsp. oleifera assessed as inhibition of fresh weed plant weight at 93.75 g/ha using post-emergence treatment protocol; how it was run: as §1
[6] = test system: Brassica rapa subsp. oleifera; assay: Herbicidal activity against Brassica rapa subsp. oleifera assessed as inhibition of fresh weed plant weight at 750 g/ha using pre-emergence treatment protocol
[7] = test system: Amaranthus retroflexus; assay: Herbicidal activity against Amaranthus retroflexus assessed as inhibition of fresh weed plant weight at 1500 g/ha using post-emergence treatment protocol; how it was run: as §1
[8] = test system: Digitaria sanguinalis; assay: Herbicidal activity against Digitaria sanguinalis (hairy crabgrass) assessed as inhibition of fresh weed plant weight at 750 g/ha using pre-emergence treatment protocol
[9] = test system: Brassica rapa subsp. oleifera; assay: Herbicidal activity against Brassica rapa subsp. oleifera assessed as inhibition of fresh weed plant weight at 22.5 g/ha using pre-emergence treatment protocol
[10] = test system: Amaranthus retroflexus; assay: Herbicidal activity against Amaranthus retroflexus assessed as inhibition of fresh weed plant weight at 187.5 g/ha using post-emergence treatment protocol; how it was run: as §1
[11] = test system: Amaranthus retroflexus; assay: Herbicidal activity against Amaranthus retroflexus assessed as inhibition of fresh weed plant weight at 750 g/ha using post-emergence treatment protocol; how it was run: as §1
[12] = test system: Echinochloa crus-galli; assay: Herbicidal activity against Echinochloa crus-galli (barnyard grass) assessed as inhibition of fresh weed plant weight at 750 g/ha using post-emergence treatment protocol; how it was run: as §1
[13] = test system: Amaranthus retroflexus; assay: Herbicidal activity against Amaranthus retroflexus assessed as inhibition of fresh weed plant weight at 187.5 g/ha using pre-emergence treatment protocol
[14] = test system: Amaranthus retroflexus; assay: Herbicidal activity against Amaranthus retroflexus assessed as inhibition of fresh weed plant weight at 375 g/ha using pre-emergence treatment protocol
[15] = test system: Amaranthus retroflexus; assay: Herbicidal activity against Amaranthus retroflexus assessed as inhibition of fresh weed plant weight at 22.5 g/ha using pre-emergence treatment protocol
[16] = test system: Digitaria sanguinalis; assay: Herbicidal activity against Digitaria sanguinalis (hairy crabgrass) assessed as inhibition of fresh weed plant weight at 22.5 g/ha using pre-emergence treatment protocol
[17] = test system: Echinochloa crus-galli; assay: Herbicidal activity against Echinochloa crus-galli (barnyard grass) assessed as inhibition of fresh weed plant weight at 1500 g/ha using post-emergence treatment protocol; how it was run: as §1
[18] = test system: Echinochloa crus-galli; assay: Herbicidal activity against Echinochloa crus-galli (barnyard grass) assessed as inhibition of fresh weed plant weight at 187.5 g/ha using post-emergence treatment protocol; how it was run: as §1
[19] = test system: Echinochloa crus-galli; assay: Herbicidal activity against Echinochloa crus-galli (barnyard grass) assessed as inhibition of fresh weed plant weight at 22.5 g/ha using pre-emergence treatment protocol; how it was run: as §1
[20] = test system: Brassica rapa subsp. oleifera; assay: Herbicidal activity against Brassica rapa subsp. oleifera assessed as inhibition of fresh weed plant weight at 375 g/ha using post-emergence treatment protocol; how it was run: as §1
[21] = test system: Amaranthus retroflexus; assay: Herbicidal activity against Amaranthus retroflexus assessed as inhibition of fresh weed plant weight at 375 g/ha using post-emergence treatment protocol; how it was run: as §1
[22] = test system: Echinochloa crus-galli; assay: Herbicidal activity against Echinochloa crus-galli (barnyard grass) assessed as inhibition of fresh weed plant weight at 750 g/ha using pre-emergence treatment protocol
[23] = test system: Digitaria sanguinalis; assay: Herbicidal activity against Digitaria sanguinalis (hairy crabgrass) assessed as inhibition of fresh weed plant weight at 187.5 g/ha using post-emergence treatment protocol; how it was run: as §1
[24] = test system: Digitaria sanguinalis; assay: Herbicidal activity against Digitaria sanguinalis (hairy crabgrass) assessed as inhibition of fresh weed plant weight at 45 g/ha using pre-emergence treatment protocol
[25] = test system: Brassica rapa subsp. oleifera; assay: Herbicidal activity against Brassica rapa subsp. oleifera assessed as inhibition of fresh weed plant weight at 45 g/ha using pre-emergence treatment protocol
[26] = test system: Digitaria sanguinalis; assay: Herbicidal activity against Digitaria sanguinalis (hairy crabgrass) assessed as inhibition of fresh weed plant weight at 375 g/ha using post-emergence treatment protocol; how it was run: as §1
[27] = test system: Echinochloa crus-galli; assay: Herbicidal activity against Echinochloa crus-galli (barnyard grass) assessed as inhibition of fresh weed plant weight at 93.75 g/ha using pre-emergence treatment protocol
[28] = test system: Brassica rapa subsp. oleifera; assay: Herbicidal activity against Brassica rapa subsp. oleifera assessed as inhibition of fresh weed plant weight at 1500 g/ha using post-emergence treatment protocol; how it was run: as §1
[29] = test system: Brassica rapa subsp. oleifera; assay: Herbicidal activity against Brassica rapa subsp. oleifera assessed as inhibition of fresh weed plant weight at 375 g/ha using pre-emergence treatment protocol
[30] = test system: Digitaria sanguinalis; assay: Herbicidal activity against Digitaria sanguinalis (hairy crabgrass) assessed as inhibition of fresh weed plant weight at 1500 g/ha using post-emergence treatment protocol; how it was run: as §1
[31] = test system: Amaranthus retroflexus; assay: Herbicidal activity against Amaranthus retroflexus assessed as inhibition of fresh weed plant weight at 93.75 g/ha using pre-emergence treatment protocol
[32] = test system: Brassica rapa subsp. oleifera; assay: Herbicidal activity against Brassica rapa subsp. oleifera assessed as inhibition of fresh weed plant weight at 187.5 g/ha using post-emergence treatment protocol; how it was run: as §1
[33] = test system: Amaranthus retroflexus; assay: Herbicidal activity against Amaranthus retroflexus assessed as inhibition of fresh weed plant weight at 750 g/ha using pre-emergence treatment protocol; how it was run: as §1
[34] = test system: Echinochloa crus-galli; assay: Herbicidal activity against Echinochloa crus-galli (barnyard grass) assessed as inhibition of fresh weed plant weight at 187.5 g/ha using pre-emergence treatment protocol; how it was run: as §1
[35] = test system: Echinochloa crus-galli; assay: Herbicidal activity against Echinochloa crus-galli (barnyard grass) assessed as inhibition of fresh weed plant weight at 375 g/ha using post-emergence treatment protocol; how it was run: as §1
[36] = test system: Amaranthus retroflexus; assay: Herbicidal activity against Amaranthus retroflexus assessed as inhibition of fresh weed plant weight at 45 g/ha using pre-emergence treatment protocol
[37] = test system: Digitaria sanguinalis; assay: Herbicidal activity against Digitaria sanguinalis (hairy crabgrass) assessed as inhibition of fresh weed plant weight at 375 g/ha using pre-emergence treatment protocol
[38] = test system: Amaranthus retroflexus; assay: Herbicidal activity against Amaranthus retroflexus assessed as inhibition of fresh weed plant weight at 1500 g/ha using pre-emergence treatment protocol
[39] = test system: Echinochloa crus-galli; assay: Herbicidal activity against Echinochloa crus-galli (barnyard grass) assessed as inhibition of fresh weed plant weight at 375 g/ha using pre-emergence treatment protocol; how it was run: as §1
[40] = test system: Echinochloa crus-galli; assay: Herbicidal activity against Echinochloa crus-galli (barnyard grass) assessed as inhibition of fresh weed plant weight at 1500 g/ha using pre-emergence treatment protocol
[41] = test system: Echinochloa crus-galli; assay: Herbicidal activity against Echinochloa crus-galli (barnyard grass) assessed as inhibition of fresh weed plant weight at 45 g/ha using pre-emergence treatment protocol
[42] = test system: Amaranthus retroflexus; assay: Herbicidal activity against Amaranthus retroflexus assessed as inhibition of fresh weed plant weight at 93.75 g/ha using post-emergence treatment protocol; how it was run: as §1
[43] = test system: Digitaria sanguinalis; assay: Herbicidal activity against Digitaria sanguinalis (hairy crabgrass) assessed as inhibition of fresh weed plant weight at 93.75 g/ha using pre-emergence treatment protocol
[44] = test system: Echinochloa crus-galli; assay: Herbicidal activity against Echinochloa crus-galli (barnyard grass) assessed as inhibition of fresh weed plant weight at 93.75 g/ha using post-emergence treatment protocol; how it was run: as §1
[45] = test system: Brassica rapa subsp. oleifera; assay: Herbicidal activity against Brassica rapa subsp. oleifera assessed as inhibition of fresh weed plant weight at 187.5 g/ha using pre-emergence treatment protocol
[46] = test system: Digitaria sanguinalis; assay: Herbicidal activity against Digitaria sanguinalis (hairy crabgrass) assessed as inhibition of fresh weed plant weight at 187.5 g/ha using pre-emergence treatment protocol
[47] = test system: Brassica rapa subsp. oleifera; assay: Herbicidal activity against Brassica rapa subsp. oleifera assessed as inhibition of fresh weed plant weight at 1500 g/ha using pre-emergence treatment protocol
[48] = test system: Brassica rapa subsp. oleifera; assay: Herbicidal activity against Brassica rapa subsp. oleifera assessed as inhibition of fresh weed plant weight at 93.75 g/ha using pre-emergence treatment protocol

In the case of `C=CCN1C(=O)COc2cc(F)c(-n3nnc4c(cnn4CC=C)c3=O)cc21`, the inhibition at 93.75 g/ha [1] is reported as 0%, the inhibition at 750 g/ha [2] is reported as 4.2% and the inhibition at 1500 g/ha [3] is reported as 92.3%. It also gave an inhibition at 750 g/ha [4] of 100%, an inhibition at 93.75 g/ha [5] of 19.6% and an inhibition at 750 g/ha [6] of 100%. The inhibition at 1500 g/ha [7] was 100%, the inhibition at 750 g/ha [8] was 67.4% and the inhibition at 22.5 g/ha [9] was 12.7%. For the same compound, the inhibition at 187.5 g/ha [10] was 30.6%, the inhibition at 750 g/ha [11] was 85.1% and the inhibition at 750 g/ha [12] was 49.9%. For the same compound, the inhibition at 187.5 g/ha [13] was 100%, the inhibition at 375 g/ha [14] was 100% and the inhibition at 22.5 g/ha [15] was 3.4%. For the same compound, the inhibition at 22.5 g/ha [16] was 4.9%, the inhibition at 1500 g/ha [17] was 89.3% and the inhibition at 187.5 g/ha [18] was 14.2%. It also gave an inhibition at 22.5 g/ha [19] of 5.4%, an inhibition at 375 g/ha [20] of 95.3% and an inhibition at 375 g/ha [21] of 53.7%. It also gave an inhibition at 750 g/ha [22] of 89.2%, an inhibition at 187.5 g/ha [23] of 0% and an inhibition at 45 g/ha [24] of 17.1%. For the same compound, the inhibition at 45 g/ha [25] was 40.7%, the inhibition at 375 g/ha [26] was 0% and the inhibition at 93.75 g/ha [27] was 10%. The inhibition at 1500 g/ha [28] was 100%, the inhibition at 375 g/ha [29] was 100% and the inhibition at 1500 g/ha [30] was 31.2%. For the same compound, the inhibition at 93.75 g/ha [31] was 100%, the inhibition at 187.5 g/ha [32] was 55.6% and the inhibition at 750 g/ha [33] was 100%. It also gave an inhibition at 187.5 g/ha [34] of 34.4%, an inhibition at 375 g/ha [35] of 23.2% and an inhibition at 45 g/ha [36] of 82.8%. The inhibition at 375 g/ha [37] was 51%, the inhibition at 1500 g/ha [38] was 100% and the inhibition at 375 g/ha [39] was 47.4%. For the same compound, the inhibition at 1500 g/ha [40] was 96.5%, the inhibition at 45 g/ha [41] was 7.4% and the inhibition at 93.75 g/ha [42] was 19%. It also gave an inhibition at 93.75 g/ha [43] of 20.4%, an inhibition at 93.75 g/ha [44] of 0.2% and an inhibition at 187.5 g/ha [45] of 93.3%. It also gave an inhibition at 187.5 g/ha [46] of 26.5%, an inhibition at 1500 g/ha [47] of 100% and an inhibition at 93.75 g/ha [48] of 60.4%.
